Experimental data as given in publication PMC2966122 (The Journal of Biological Chemistry, 2010).
Blank lines part the entries; values can stand above or below the molecule they belong to.

Legend:
[1] = Glycan array binding of FITC-labeled galectins; settings: for Affinity for sialylated (and sulfated) galactosides on the array: site B; for Glycans bound on the array (overall): all glycans of the array; for Glycans bound on the array: 200 μg/ml galectin
In short: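 The printed array carries 406 glycans, six spots each, on NHS-activated glass. FITC-galectins at 200 μg/ml in Tris-buffered saline pH 7.4 (2 mM CaCl2, 2 mM MgCl2, 1% BSA, 0.05% Tween 20) were incubated 60 min at room temperature in the dark under a coverslip, then washed and dried. Slides were scanned at 488 nm and read as RFU (ceiling 40,000). Highest and lowest spots were dropped and the remaining four averaged.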

Fluorescence anisotropy = format: binding; settings: for Affinity for 3-sialylated galactosides: probes 6–9 (6–8 for Xenopus); for Affinity for 3-sialylated galactosides / Affinity for GlcNAcβ1–3-substituted galactosides: relative to human wild type galectin-3; for Affinity for GlcNAcβ1–3-substituted galactosides: probes 9–15; for Binding to glycans where LacNAc or Galβ1–3GlcNAc is likely in site C-D: e.g. probes 2, 3, 7 and 8
In short: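 Equilibrium fluorescence anisotropy with 0.1 μM fluorescein-tagged saccharide probe (15 probes) titrated with 0.05–80 μM lactose-freed galectin. Read at room temperature and after incubation on ice (about 4 °C), ex 485/em 520 nm. Kd derived from the binding curve using probe-alone (A0) and saturated (Amax) anisotropy, with Amax extrapolated for partial curves. Not detected if anisotropy stayed ≤50 mA at 50 μM galectin.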

[2] = test system: N-Ras to K-Ras activation; settings: cited from earlier work
SKBR3 cells = test: Localization of EGFP-galectin-3 and mutants in transfected cells; format: cell-based, human; settings: EGFP fusion protein; for Entry into vesicles: stably transfected
In short: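 SKBR3 breast cancer cells were Lipofectamine-transfected with pEGFP-C1 EGFP-galectin-3 constructs and grown in RPMI 1640/10% FBS with 1 mg/ml G418 for ≥2 weeks to obtain stable lines. Cells were grown 1–2 days on coverslips, fixed in 4% paraformaldehyde, mounted with DAPI and viewed by epifluorescence microscopy. Fluorescent vesicles (dots) per cell were counted in 300 cells per construct.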

[3] = test system: intracellular anti-apoptotic effect; settings: cited from earlier work
TNFα-primed neutrophils = test: NADPH oxidase activation of TNFα-primed neutrophils; format: cell-based, human; settings: for Activation of primed neutrophils (release of oxygen radicals): dose response relative to wild type galectin-3 run in parallel, up to 3.5 μM
In short: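 Human neutrophils (1 × 10^7/ml) were primed 20 min at 37 °C with TNFα 10 ng/ml. Tubes held 10^6 cells and were equilibrated 5 min at 37 °C before galectin was added. Chemiluminescence was recorded continuously. Extracellular superoxide was read with HRP (4 units) plus isoluminol (6 × 10^-5 M). Intracellular ROS was read with SOD (50 units), catalase (2000 units) and luminol (2 × 10^-5 M). Peak responses were normalized to the parallel 3.5 μM wild-type peak.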

neutrophils [4] = test: Galectin binding to neutrophils; format: cell-based, human; settings: FITC-labeled galectin 40 μg/ml
In short: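 Human blood neutrophils from buffy coats (dextran sedimentation, Ficoll-Paque) were pretreated at 37 °C with or without TNFα, or held at 4 °C without it. They were then incubated 1 h at 4 or 37 °C with FITC-galectin (40 μg/ml) and washed twice in PBS/0.02% NaN3/EDTA. Flow cytometry gave geometric mean fluorescence from three neutrophil batches (mean, S.E.), with paired one-tailed t tests.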

neutrophils [5] = settings: cited from earlier work
Shigella bacteria = settings: cited from earlier work
[6] = cited from earlier work
MDCK cells = settings: EGFP fusion protein in MDCK cells; cited from earlier work
[7] = cited from earlier work; remark: listed apart in the source
[8] = cited from earlier work; remark: listed apart in the source
[9] = compared with human galectin-3; cited from earlier work

Affinity for glycans with GalNAcα in site B on the array ([1]; but not those with Galα (blood group B type)): selective loss of affinity
Molecule: A146Q: Human galectin-3 point mutant in site B, Ala-146 to Gln
Affinity for 3-sialylated galactosides (Fluorescence anisotropy): slightly reduced affinity
Affinity for GlcNAcβ1–3-substituted galactosides (Fluorescence anisotropy): retained affinity, albeit lower

Affinity for sialylated (and sulfated) galactosides on the array ([1]; relative to wild type): lost affinity
Molecule: K176L: Human galectin-3 point mutant in site B, Lys-176 to Leu
Affinity for 3-sialylated galactosides (Fluorescence anisotropy): lost affinity
Affinity for GlcNAcβ1–3-substituted galactosides (Fluorescence anisotropy): significantly better than wild type galectin-3
Binding to primed and non-primed neutrophils (neutrophils [4]): about equally well
Increase in binding after TNFα priming (neutrophils [4]): 30–50%
Activation of primed neutrophils (release of oxygen radicals) (TNFα-primed neutrophils): clearly increased potency

Affinity for sialylated (and sulfated) galactosides on the array ([1]; relative to wild type): lost affinity
Molecule: R144S: Human galectin-3 point mutant in site B, Arg-144 to Ser
Affinity for the GalNAcα extended galactoside (Fluorescence anisotropy; probe 5 (A-tetrasaccharide), relative to wild type): increased affinity
Affinity for 3-sialylated galactosides (Fluorescence anisotropy): lost affinity
Affinity for GlcNAcβ1–3-substituted galactosides (Fluorescence anisotropy): lost affinity

Glycans bound on the array (overall) [1]: bound a few more glycans
Background binding, maximum ([1]; remaining 227 glycans not expected to bind galectins): 2674 RFU
Binding to glycans where LacNAc or Galβ1–3GlcNAc is likely in site C-D (Fluorescence anisotropy): lost binding
Molecule: R186I: Human galectin-3 mutant replacing Arg-186 with Ile, as found in galectin-8N
Affinity for glycans with Lac in site C-D (Fluorescence anisotropy; relative to wild type): retained reduced affinity

Glycans bound on the array (overall) [1]: bound only one glycan
Binding to glycans where LacNAc or Galβ1–3GlcNAc is likely in site C-D (Fluorescence anisotropy): lost binding
Molecule: R186S: Human galectin-3 mutant replacing Arg-186 with Ser (site D)
Affinity for glycans with Lac in site C-D (Fluorescence anisotropy; relative to wild type): retained reduced affinity
Binding to primed and non-primed neutrophils (neutrophils [4]): did not bind any of the neutrophil preparations
Ability to promote the phagocytosis of apoptotic cells by neutrophils (neutrophils [5]): lost
Accumulation around invading Shigella bacteria (Shigella bacteria): did not accumulate around invading Shigella bacteria
Ability to bind human serum glycoproteins [6]: completely lost the ability to bind human serum glycoproteins
Entry into vesicles (SKBR3 cells): not visible in vesicles
Vesicle entry and apical targeting of glycoproteins (MDCK cells): did not enter vesicles and did not direct apical targeting of glycoproteins

More lines, now with the values behind:

Molecule: G182A: Human galectin-3 point mutant near site C, Gly-182 to Ala
Binding to Galβ1–3GlcNAc containing glycans on the array ([1]; relative to wild type): preferentially, although not exclusively, lost binding
Induction of a shift from N-Ras to K-Ras activation [2]: lost
Entry into vesicles (SKBR3 cells): much fewer in number per cell
Intracellular anti-apoptotic effect [3]: lost

Molecule: K176L/N180T: Human galectin-3 double mutant obtained by a mistake in primer design
Affinity for some of the longer GlcNAcβ-extended galactosides (Fluorescence anisotropy; compared with K176L): slightly increased affinity
Concentration inducing significant neutrophil activation (TNFα-primed neutrophils; TNFα-primed neutrophils): ≤ 0.2 µM
Activation of primed neutrophils (release of oxygen radicals) (TNFα-primed neutrophils): clearly increased potency

Molecule: wild type galectin-3: Recombinant human galectin-3 produced in E. coli; expressed as EGFP fusion in SKBR3 cells
Binding of galactosides with 3-linked N-glycoloyl neuraminic acid (NeuGc) ([1]; compared with NeuAc): equally well
Glycans bound on the array ([1]; glycans with a LacNAc available for binding in site C-D): 45 of 94
Glycans bound on the array ([1]; glycans with available Galβ1–3GlcNAc): 15 of 36
Glycans bound on the array ([1]; glycans with only Galβ1–3GalNAc available): did not bind at all
Glycans bound on the array ([1]; glycans with only lactose available): 6 of 24
Enhancement of binding affinity by addition of GalNAcα1–3 or Galα1–3 [7]: 10–25 fold
Binding to primed and non-primed neutrophils (neutrophils [4]): about equally well
Increase in binding after TNFα priming (neutrophils [4]): 30–50%
Entry into vesicles (SKBR3 cells): entered vesicles in some of the cells
Cells with dots (galectin containing vesicles) (SKBR3 cells; depending on how confluent the cells were): 15–30 % of cells
Affinity for Galβ1–3GalNAc lower than for LacNAc [8]: 10–50 fold

B1: Mouse galectin-3: Recombinant mouse galectin-3 orthologue (protein, UniProt P16110 2-264, looked up)
Galectin-3: ADSFSLNDALAGSGNPNPQGYPGAWGNQPGAGGYPGAAYPGAYPGQAPPGAYPGQAPPGAYPGQAPPSAYPGPTAPGAYPGPTAPGAYPGQPAPGAFPGQPGAPGAYPQCSGGYPAAGPYGVPAGPLTVPYDLPLPGGVMPRMLITIMGTVKPNANRIVLDFRRGNDVAFHFNPRFNENNRRVIVCNTKQDNNWGKEERQSAFPFESGKPFKIQVLVEADHFKVAVNDAHLLQYNHRMKNLREISQLGISGDITLTSANHAMI
Affinity for GlcNAcβ1–3-substituted galactosides (Fluorescence anisotropy): lower affinity for all the saccharide probes tested and most significantly for the ones extended by GlcNAcβ
Affinity for all the saccharide probes tested (Fluorescence anisotropy; relative to human galectin-3): lower affinity

B2: Rat galectin-3: Rat galectin-3 orthologue, not available for study here; literature data (protein, UniProt P08699 2-262, looked up)
Galectin-3: ADGFSLNDALAGSGNPNPQGWPGAWGNQPGAGGYPGASYPGAYPGQAPPGGYPGQAPPSAYPGPTGPSAYPGPTAPGAYPGPTAPGAFPGQPGGPGAYPSAPGAYPSAPGAYPATGPFGAPTGPLTVPYDMPLPGGVMPRMLITIIGTVKPNANSITLNFKKGNDIAFHFNPRFNENNRRVIVCNTKQDNNWGREERQSAFPFESGKPFKIQVLVEADHFKVAVNDVHLLQYNHRMKNLREISQLGIIGDITLTSASHAMI
Lower affinity for NeuAcα2–3Lac [9]: ~5 fold
